Experimental data of several laboratories.
pIC50: −log10 of the molar value.
SLC6A3: Sodium-dependent dopamine transporter (SLC6A3, Homo sapiens, UniProt Q01959)
DRD3: D(3) dopamine receptor (DRD3, Homo sapiens, UniProt P35462)
HDAC5: Histone deacetylase 5 (HDAC5, Homo sapiens, UniProt Q9UQL6)

For `NS(=O)(=O)c1ccc(Nc2nc(-c3cc4cc(Br)ccc4oc3=O)cs2)c(Br)c1`, the pIC50 was 5.21 (Carbonic anhydrase 12 (CA12, Homo sapiens, UniProt O43570); enzyme activity, inhibitor, absorbance).
With `NC(=O)c1nnn(Cc2cc(Cl)c(C(=O)c3ccc(Cl)cc3)c(Cl)c2)c1N` the pIC50 was 7.16 (SLC6A3; transporter uptake, inhibitor).
`Cc1[nH]c(C)c(S(=O)(=O)Nc2ccc(C(F)(F)F)c(Cl)c2)c1C(=O)N1CCc2ccccc21` has a pIC50 of 4.68 (DRD3; G protein activation, antagonist, BRET).
`COc1c(Cl)cccc1Nc1c(-c2ccncc2OC[C@@H]2COCCO2)[nH]c2c1C(=O)NCC2` has a pIC50 of 7.27 (Discoidin domain-containing receptor 2 (DDR2, Homo sapiens, UniProt Q16832); cell-free assay, TR-FRET).
For `O[C@@H]1[C@H](O)[C@@H]2C[C@@H]2[C@H]1n1cnc2c(NCCC3CC3)ncnc21`, the pIC50 was 5.03 (SLC6A3; transporter uptake, inhibitor, radiometric).
`CCCN(CCC)S(=O)(=O)c1ccc(C(=O)O)cc1` has a pIC50 of 2.66 (Taste receptor type 2 member 16 (TAS2R16, Homo sapiens, UniProt Q9NYV7, N96T); inositol phosphate, antagonist, TR-FRET).
`Cc1[nH]c(C)c(C(=O)N2CCC(F)(F)C2)c1C(=O)Nc1ccc(C(F)(F)F)c(Cl)c1` has a pIC50 of 4.39 (DRD3; β-arrestin recruitment, antagonist).
The pIC50 of `O=C(NO)c1ccc(Cn2cnc3c(Nc4ccc(Cl)cc4)ncnc32)cc1` is reported as 6.33 (HDAC5; enzyme activity, inhibitor).
With `COc1ccc(N(Cc2csc(-c3ccccc3)n2)C(=O)CCCCCC(=O)NO)cc1` the pIC50 was under 5.00 (HDAC5; enzyme activity, inhibitor).
With `Cc1cc(O)c(-c2ccc([C@@H](C)CN(C)C)cc2)c2c1[nH]c(=O)c1sccc12` the pIC50 was under 6.00 (Cyclin-dependent kinase 12, with cyclin K (CDK12, Homo sapiens, UniProt Q9NYV4); enzyme activity, inhibitor).
`CCc1ccc(NS(=O)(=O)c2c(C)[nH]c(C)c2C(=O)N2CCC(F)(F)C2)cc1Cl` gave a pIC50 of 5.80 (DRD3; G protein activation, antagonist, BRET).
For `CNc1nc(C#Cc2ccc(Cl)s2)nc2c1ncn2[C@H]1[C@H](O)[C@H](O)[C@]2(CC#N)C[C@H]12`, the pIC50 was 6.44 (SLC6A3; transporter uptake, inhibitor, radiometric).
`COc1ccc(N(Cc2csc(-c3ccc(Br)cc3)n2)C(=O)CCCCCC(=O)NO)cc1` gave a pIC50 of under 5.00 (HDAC5; enzyme activity, inhibitor).
With `Cc1[nH]c(C)c(S(=O)(=O)Nc2cc(Cl)cc(Cl)c2Cl)c1C(=O)N1CCC(F)(F)C1` the pIC50 was 4.92 (DRD3; β-arrestin recruitment, antagonist).
With `CN(C)C(=O)c1cc2cnc(Nc3ccc(-c4cccc5c(=O)cc(N6CCOCC6)oc45)cc3)nc2n1C1CCCC1` the pIC50 was 6.69 (DNA-dependent protein kinase catalytic subunit (PRKDC, Homo sapiens, UniProt P78527); enzyme activity, inhibitor).
The pIC50 of `N=C(N)c1ccc(OCCCCCOc2ccc(C(=N)N)cc2)cc1` is reported as under 4.00 (Coagulation factor XI (F11, Homo sapiens, UniProt P03951); enzyme activity, inhibitor, absorbance).
